Where a name gives a salt, the structure may show the parent alone. Activity calls are given as the source filed them. No cut-off for these calls is given here. Where only a bound is given, the exact number is not on record here.

As usually defined, the EC50 is the midpoint of the concentration-response curve. High values mean a less potent agent, low ones a more potent agent.

Assay [1] can be described thus: Antiproliferative activity against mouse B16-BL6 cells after 72 hrs by MTT assay. The assay is classed as functional, cell-based. Conditions: B16-BL6, 72 h. The method in brief:
(§1)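 Cells kept in Eagle's MEM with 10% fetal calf serum. 2500 cells per well were left to attach for 24 h at 37 °C under 5% CO2, then given varying concentrations for 72 h. Samples were dissolved in DMSO and diluted in medium (DMSO <0.1%). After 2 h with MTT, formazan was read at 550 nm. EC50 was taken from the mean of four wells.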

Another assay concerns HT-1080. The experiment in a line: Antiproliferative activity against human HT1080 cells after 72 hrs by MTT assay. The assay is classed as functional, cell-based. Particulars: HT-1080, 72 h. The method in brief:
as §1
In general terms: Tetrazolium assays rely on reduction of a dye to a coloured formazan, in cell work by metabolically active cells.

For a further assay, the system named is A549. The experiment in a line: Antiproliferative activity against human A549 cells after 72 hrs by MTT assay. The assay is classed as functional, cell-based. Particulars: A549, 72 h. The method in brief: as §1
In another assay the test system is HeLa. Put plainly: Antiproliferative activity against human HeLa cells after 72 hrs by MTT assay. The assay is classed as functional, cell-based. The method in brief: as §1
The nature of assay [2]: Antiproliferative activity against mouse 26-L5 cells after 72 hrs by MTT assay. The assay is classed as functional, cell-based. A digest of the protocol:
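Murine colon 26-L5 carcinoma cells kept in RPMI with 10% fetal calf serum. 2500 cells per well were left to attach for 24 h at 37 °C under 5% CO2, then exposed for 72 h to varying concentrations in medium, from a DMSO stock (<0.1% DMSO). MTT was added for 2 h and formazan read at 550 nm. EC50 was taken from the mean of four wells.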

A short description of assay [3]: DPPH radical scavenging activity after 30 mins. The assay is classed as functional. A digest of the protocol: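 Samples in EtOH were vortexed with an equal volume of DPPH solution ([…] before mixing). Absorbance was read at 520 nm after 30 min.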
On the technique in general: DPPH is a stable violet radical that fades when it is reduced.

Turning to `COc1cc(O)c2c(=O)cc(-c3ccccc3)oc2c1` [TECHTOCHRYSIN], the EC50 in assay [1] was 226 µM; with HT-1080, 358 µM; with A549, > 370 µM; in the assay with HeLa, > 370 µM; in assay [2], 273 µM.
With `O=C1C[C@@H](c2ccccc2)Oc2cc(O)cc(O)c21` [PINOCEMBRIN], the EC50 was 68 µM in assay [1]; 92.4 µM with HT-1080; 229 µM in the assay on A549; 108 µM in the assay with HeLa; 75.6 µM in assay [2].
Regarding `COc1cc(/C=C/C(=O)OCc2ccccc2)ccc1O` [BENZYL FERULATE], the EC50 was found to be 63.7 µM in assay [1]; 46.7 µM in the assay with HT-1080; 92.8 µM in the assay with A549; 51.1 µM in the assay on HeLa; 46.4 µM in assay [2].
Consider `COc1ccc(/C=C/C(=O)O)cc1OC` [O,O'-DIMETHYLCAFFEIC ACID], for which the concentration for a half-maximal effect (EC50) (in assay [1]; with HT-1080; in the assay on A549; in the assay with HeLa; in assay [2]) was > 480 µM throughout.
For `CC[C@H](C)C(=O)O[C@H]1C(=O)c2c(O)cc(O)cc2O[C@@H]1c1ccccc1`, the EC50 in assay [1] worked out at 185 µM; with HT-1080, 143 µM; in the assay on A549, 160 µM; in the assay with HeLa, 116 µM; in assay [2], 78.9 µM.
On the same counts, the results for `O=c1cc(-c2ccccc2)oc2cc(O)c(C/C=C/c3ccccc3)c(O)c12` are > 270 µM, > 270 µM, > 270 µM, > 270 µM and > 270 µM.
In the case of `COc1cc(O)c2c(=O)c(O)c(-c3ccccc3)oc2c1` [IZALPININ], the EC50 in assay [1] was > 350 µM; with HT-1080 it was > 350 µM; in the assay on A549, > 350 µM; in the assay on HeLa, 106 µM; in assay [2] it was 30.3 µM.
`COc1ccc(/C=C/C(=O)O)cc1O` [ISOFERULIC ACID]: the EC50 (in assay [1]; in the assay with HT-1080; in the assay on A549; with HeLa; in assay [2]) was > 515 µM throughout.
For `O=c1cc(-c2ccccc2)oc2cc(O)cc(O)c12` [CHRYSIN], the EC50 in assay [1] worked out at 74.4 µM; in the assay on HT-1080 it was 94.9 µM; in the assay on A549 it was 233 µM; with HeLa, 111 µM; in assay [2] it was 109 µM.
On to `O=c1c(O)c(-c2ccccc2)oc2cc(O)cc(O)c12` [GALANGIN], for which the EC50 worked out at 26.8 µM in assay [1]; 35.7 µM with HT-1080; 93.6 µM with A549; 79 µM in the assay with HeLa; 19.2 µM in assay [2].
Turning to `O=C(/C=C/c1ccc(O)c(O)c1)OCc1ccccc1` [BENZYL CAFFEATE], the EC50 in assay [1] amounted to 9.78 µM; with HT-1080, 9.74 µM; in the assay with A549, 35 µM; in the assay on HeLa, 2.33 µM; in assay [2] it was 1.01 µM. Also, the result in assay [3] was Active.
As for `O=c1[nH]cc(F)c(=O)[nH]1` [FLUOROURACIL], the EC50 came out at 1.23 µM in assay [1]; 1.38 µM in the assay on HT-1080; 3.61 µM in the assay on A549; 0.23 µM with HeLa; 0.31 µM in assay [2].
On to `O=c1cc(-c2ccc(O)cc2)oc2cc(O)cc(O)c12` [APIGENIN], for which the EC50 in assay [1] is 31.6 µM; with HT-1080, 36.6 µM; in the assay with A549 it was 101 µM; in the assay with HeLa it was 92.7 µM; in assay [2] it was 25 µM.
In the case of `COc1cc(O)c2c(c1)O[C@H](c1ccccc1)CC2=O` [PINOSTROBIN], the EC50 in assay [1] was 111 µM; with HT-1080, 156 µM; in the assay with A549 it was > 370 µM; in the assay with HeLa, 202 µM; in assay [2], 128 µM.
As for `O=C(/C=C/c1ccc(O)c(O)c1)OCCc1ccccc1` [CAFFEIC ACID PHENETHYL ESTER], the EC50 turned out to be 6.79 µM in assay [1]; 9.5 µM in the assay with HT-1080; 27.9 µM in the assay on A549; 2.36 µM with HeLa; 0.3 µM in assay [2]. Also, the result in assay [3] was Active.
Consider `COc1cccc2c1C(=O)c1c(O)c3c(c(O)c1C2=O)C[C@@](O)(C(=O)CO)C[C@@H]3O[C@H]1C[C@H](N)[C@H](O)[C@H](C)O1` [DOXORUBICIN HYDROCHLORIDE], for which the 50% effective concentration (EC50) in assay [1] is 0.11 µM; in the assay on HT-1080 it was 0.02 µM; with A549, 0.04 µM; in the assay with HeLa, 0.02 µM; in assay [2] it was 0.02 µM.
